Source: article PMC9476207 (ACS Omega, 2022)

Assays:
Test in all cases: NCI-60 single-dose antiproliferative screen
Assay type in all cases: cell-based
OVCAR-4 = details: Homo sapiens, OVCAR-4, 48 h, read-out: growth percent
Outline: (§1)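 NCI-60 protocol. Lines were grown in RPMI 1640 with 5% FBS and 2 mM L-glutamine, plated and incubated 24 h at 37 °C; time-zero plates were TCA-fixed. The test compound was dissolved in DMSO, diluted in medium with 50 μg/mL gentamicin and given once at a final 10^-5 M (DMSO control) for 48 h. Cells were fixed with cold TCA (1 h, 4 °C) and stained with 0.4% SRB in 1% acetic acid for 10 min. Dye was dissolved in 10 mM Trizma base and read at 515 nm. Growth percent was calculated from time-zero, test and control ODs.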

HT29 = details: Homo sapiens, HT-29, 48 h, read-out: growth percent
Outline: as §1

NCI-H460 = details: Homo sapiens, NCI-H460, 48 h, read-out: growth percent
Outline: as §1

UO-31 = details: Homo sapiens, UO-31, 48 h, read-out: growth percent
Outline: (§2)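 Cells grown in RPMI 1640 with 5% FBS and 2 mM L-glutamine, plated and held 24 h at 37 °C; time-zero plates TCA-fixed. DMSO stocks were diluted in gentamicin-containing medium to a final 10^-5 M, with a DMSO-only control. Exposure 48 h, 5% CO2. Adherent cells TCA-fixed 1 h at 4 °C, stained with 0.4% SRB, solubilised in 10 mM Trizma base, read at 515 nm. Growth percent derived from ODtzero, ODtest and ODctrl.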

HOP-92 = details: Homo sapiens, HOP-92, 48 h, read-out: growth percent
Outline: as §1

SF-539 = details: Homo sapiens, SF-539, 48 h, read-out: growth percent
Outline: as §2

SF-268 = details: Homo sapiens, SF-268, 48 h, read-out: growth percent
Outline: as §1

UACC-62 = details: Homo sapiens, UACC-62, 48 h, read-out: growth percent
Outline: as §2

SK-MEL-2 = details: Homo sapiens, SK-MEL-2, 48 h, read-out: growth percent
Outline: as §2

TK-10 = details: Homo sapiens, TK-10, 48 h, read-out: growth percent
Outline: as §2

NCI-H322M = details: Homo sapiens, 48 h, read-out: growth percent
Outline: as §1

NCI-H23 = details: Homo sapiens, NCI-H23, 48 h, read-out: growth percent
Outline: as §1

IGROV1 = details: Homo sapiens, IGROV-1, 48 h, read-out: growth percent
Outline: as §1

SW-620 = details: Homo sapiens, SW-620, 48 h, read-out: growth percent
Outline: as §2

M14 = details: Homo sapiens, M14, 48 h, read-out: growth percent
Outline: as §1

DU-145 = details: Homo sapiens, DU-145, 48 h, read-out: growth percent
Outline: as §1

NCI-H226 = details: Homo sapiens, NCI-H226, 48 h, read-out: growth percent
Outline: as §1

OVCAR-3 = details: Homo sapiens, OVCAR-3, 48 h, read-out: growth percent
Outline: as §1

HCT-15 = details: Homo sapiens, HCT-15, 48 h, read-out: growth percent
Outline: as §1

CCRF-CEM = details: Homo sapiens, 48 h, read-out: growth percent
Outline: as §1

UACC-257 = details: Homo sapiens, UACC-257, 48 h, read-out: growth percent
Outline: as §2

LOX IMVI = details: Homo sapiens, 48 h, read-out: growth percent
Outline: as §1

KM12 = details: Homo sapiens, KM12, 48 h, read-out: growth percent
Outline: as §1

SK-MEL-5 = details: Homo sapiens, SK-MEL-5, 48 h, read-out: growth percent
Outline: as §2

U251 = details: Homo sapiens, U-251, 48 h, read-out: growth percent
Outline: as §2

MCF-7 = details: Homo sapiens, MCF7, 48 h, read-out: growth percent
Outline: as §1

RXF 393 = details: Homo sapiens, RXF 393, 48 h, read-out: growth percent
Outline: as §1

MDA-MB-435 = details: Homo sapiens, MDA-MB-435, 48 h, read-out: growth percent
Outline: as §1

RPMI-8226 = details: Homo sapiens, RPMI-8226, 48 h, read-out: growth percent
Outline: as §1

BT-549 = details: Homo sapiens, BT-549, 48 h, read-out: growth percent
Outline: as §1

COLO205 = details: Homo sapiens, COLO 205, 48 h, read-out: growth percent
Outline: as §1

OVCAR-8 = details: Homo sapiens, OVCAR-8, 48 h, read-out: growth percent
Outline: as §1

SNB-75 = details: Homo sapiens, SNB-75, 48 h, read-out: growth percent
Outline: as §2

SN12C = details: Homo sapiens, 48 h, read-out: growth percent
Outline: as §2

CAKI-1 = details: Homo sapiens, CAKI-1, 48 h, read-out: growth percent
Outline: as §1

SMILES | activity at 10 µM (OVCAR-4) | activity at 10 µM (HT29) | activity at 10 µM (NCI-H460) | activity at 10 µM (UO-31) | activity at 10 µM (HOP-92) | activity at 10 µM (SF-539) | activity at 10 µM (SF-268) | activity at 10 µM (UACC-62) | activity at 10 µM (SK-MEL-2) | activity at 10 µM (TK-10) | activity at 10 µM (NCI-H322M) | activity at 10 µM (NCI-H23) | activity at 10 µM (IGROV1) | activity at 10 µM (SW-620) | activity at 10 µM (M14) | activity at 10 µM (DU-145) | activity at 10 µM (NCI-H226) | activity at 10 µM (OVCAR-3) | activity at 10 µM (HCT-15) | activity at 10 µM (CCRF-CEM) | also measured
COc1cc(CNC(=O)CCCC/C=C/C(C)C)ccc1OCc1cn(-c2ccc([N+](=O)[O-])cc2)nn1 [14e, (E)-N-(3-Methoxy-4-((1-(4-nitrophenyl)-1H-1,2,3-triazol-4-yl)methoxy)benzyl)-8methylnon-6-enamide] | 87.2% | 98.1% | 99.8% | 60.6% | 90.3% | 104% | 86.1% | 69.3% | 92% | 92.7% | 97.9% | 83.2% | 90.4% | 99.8% | 89.7% | 105% | 89.6% | 92.7% | 96.2% | 84.9% | activity at 10 µM (UACC-257): 82.6%; activity at 10 µM (LOX IMVI): 89.5%; activity at 10 µM (KM12): 90%; activity at 10 µM (SK-MEL-5): 76.1%; activity at 10 µM (U251): 86.4%; activity at 10 µM (MCF-7): 83.5%; activity at 10 µM (RXF 393): 99.7%; activity at 10 µM (MDA-MB-435): 99.7%; activity at 10 µM (RPMI-8226): 61.8%; activity at 10 µM (BT-549): 80.4%; activity at 10 µM (COLO205): 118%; activity at 10 µM (OVCAR-8): 82.9%; activity at 10 µM (SNB-75): 83.9%; activity at 10 µM (SN12C): 91.7%; activity at 10 µM (CAKI-1): 90.7%
COc1cc(CNC(=O)CCCC/C=C/C(C)C)ccc1OCc1cn(-c2cccc([N+](=O)[O-])c2)nn1 [14f, (E)-N-(3-Methoxy-4-((1-(3-nitrophenyl)-1H-1,2,3-triazol-4-yl)methoxy)benzyl)-8-methylnon-6-enamide] | 94.2% | 88.9% | 91.8% | 74.7% | 70.4% | 94.4% | 92.2% | 70% | 88.4% | 105% | 94.1% | 88% | 89.4% | 97.4% | 93.4% | 109% | 90.9% | 105% | 77.9% | 90.2% | activity at 10 µM (UACC-257): 94.4%; activity at 10 µM (LOX IMVI): 92.9%; activity at 10 µM (KM12): 91.2%; activity at 10 µM (SK-MEL-5): 93.2%; activity at 10 µM (U251): 85.3%; activity at 10 µM (MCF-7): 74.1%; activity at 10 µM (RXF 393): 92.7%; activity at 10 µM (MDA-MB-435): 101%; activity at 10 µM (RPMI-8226): 65.9%; activity at 10 µM (BT-549): 96.3%; activity at 10 µM (COLO205): 107%; activity at 10 µM (OVCAR-8): 76.9%; activity at 10 µM (SNB-75): 92%; activity at 10 µM (SN12C): 89.5%; activity at 10 µM (CAKI-1): 81.7%
COc1cc(CNC(=O)CCCC/C=C/C(C)C)ccc1OCc1cn(-c2cc(OC)c(OC)c(OC)c2)nn1 [14m, (E)-N-(3-Methoxy-4-((1-(3,4,5-trimethoxyphenyl)-1H-1,2,3-triazol-4-yl)methoxy)benzyl)-8-methylnon-6-enamide] | 103% | 87.2% | 102% | 117% | 82.5% | 92% | 90.5% | 87.8% | 97.6% | 91.6% | 89.1% | 90.1% | 103% | 102% | 94.5% | 85.4% | 91.4% | 103% | 103% | 96.3% | activity at 10 µM (UACC-257): 93.6%; activity at 10 µM (LOX IMVI): 94.4%; activity at 10 µM (KM12): 103%; activity at 10 µM (SK-MEL-5): 77.5%; activity at 10 µM (U251): 92.8%; activity at 10 µM (MCF-7): 102%; activity at 10 µM (RXF 393): 104%; activity at 10 µM (MDA-MB-435): 106%; activity at 10 µM (RPMI-8226): 79.4%; activity at 10 µM (BT-549): 79.1%; activity at 10 µM (COLO205): 106%; activity at 10 µM (OVCAR-8): 88.2%; activity at 10 µM (SNB-75): 95.2%; activity at 10 µM (SN12C): 102%; activity at 10 µM (CAKI-1): 79.5%
